Source: ChEMBL document CHEMBL1123778, “Synthesis and 5-lipoxygenase inhibitory activity of 5-hydroperoxy-6,8,11,14-eicosatetraenoic acid analogues” (J Med Chem, 1987)

Key:
[1] = biological target: T1, Polyunsaturated fatty acid 5-lipoxygenase (Rattus norvegicus, UniProt P12527); assay: In vitro inhibitory activity against 5-lipoxygenase from rat basophilic leukemia cells.
T1 sequence (P12527 whole entry): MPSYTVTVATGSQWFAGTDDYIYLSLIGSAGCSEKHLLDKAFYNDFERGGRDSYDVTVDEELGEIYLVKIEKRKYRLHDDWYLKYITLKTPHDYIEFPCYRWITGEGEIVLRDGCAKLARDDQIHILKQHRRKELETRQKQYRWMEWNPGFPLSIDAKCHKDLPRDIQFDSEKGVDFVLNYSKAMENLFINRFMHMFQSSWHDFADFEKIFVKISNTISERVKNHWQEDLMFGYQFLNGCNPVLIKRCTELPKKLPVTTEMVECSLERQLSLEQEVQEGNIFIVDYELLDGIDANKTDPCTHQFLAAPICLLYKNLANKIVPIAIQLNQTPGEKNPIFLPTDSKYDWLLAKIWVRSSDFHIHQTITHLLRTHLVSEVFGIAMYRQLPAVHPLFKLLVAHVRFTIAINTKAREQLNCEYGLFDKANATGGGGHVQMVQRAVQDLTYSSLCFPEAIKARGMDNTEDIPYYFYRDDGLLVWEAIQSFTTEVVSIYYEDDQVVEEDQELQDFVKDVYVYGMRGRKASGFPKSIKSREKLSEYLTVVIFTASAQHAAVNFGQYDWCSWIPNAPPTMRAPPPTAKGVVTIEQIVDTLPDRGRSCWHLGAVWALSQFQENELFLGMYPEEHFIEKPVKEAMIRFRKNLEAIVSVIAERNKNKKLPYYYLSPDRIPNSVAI

[2] = biological target: T2, Polyunsaturated fatty acid 5-lipoxygenase (Rattus norvegicus) (UniProt P12527); assay: In vitro inhibitory activity against 5-Lipoxygenase from rat basophilic leukemia cells at 30 uM concentration
T2 sequence (whole entry): T1 sequence (P12527 whole entry)
How it was run: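 20000g supernatant of homogenized RBL-1 cells (7.5×10^6 cell equivalents/mL) preincubated 20 min at 37 °C with inhibitor or vehicle (2% Me₂SO) in pH 6.8 BES/PIPES buffer with EDTA, NaCl, 0.7 mM CaCl₂. Reaction started with 66 μM [¹⁴C]arachidonic acid. [¹⁴C]-5-HETE counted by liquid scintillation, corrected for [³H]-5-HETE recovery. Inhibition = % reduction vs control.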

| Compound | IC50 [1] [µM] | inhibition [2] [%] |
| --- | --- | --- |
| CCCCC/C=C\C/C=C\C/C=C\C=C\C(CCCC(=O)O)CC(=O)NO (centres undefined) | 0.19 | – |
| CCCCC/C=C\C/C=C\C/C=C\C=C\C(CO)CCCC(=O)O (centres undefined) | 29 | – |
| CCCCC/C=C\C/C=C\C/C=C\C=C\C(CCO)CCCC(=O)O (centres undefined) | 22 | – |
| CCCCC/C=C\C/C=C\C/C=C\C=C\C(O)CCCC(=O)NO (centres undefined) | 2.1 | – |
| CCCCC/C=C\C/C=C\C/C=C\C=C\C1CC(=O)CC(CC(=O)O)C1 (centres undefined) | 59 | – |
| CCCCC/C=C\C/C=C\C/C=C\C=C\C(CCCS)CCCC(=O)O (centres undefined) | 36 | – |
| CCCCC/C=C\C/C=C\C/C=C\C=C\C1CCCC(=O)N1 (centres undefined) | 10 | – |
| CCCCC/C=C\C/C=C\C/C=C\C=C\C(CCCO)CCCC(=O)O (centres undefined) | 97 | – |
| CCCCC/C=C\C/C=C\C\C=C/C=C/C(CCCC(=O)O)=N/O | 11 | – |
| CCCCC/C=C\C/C=C\C\C=C/C=C/C(CCCC(=O)O)=N/NC(N)=O | 7 | – |
| CCCCC/C=C\C/C=C\C\C=C/C=C/C(CCCC(=O)O)=N/N=C(/N)S | 7.9 | – |
| CCCCC/C=C\C/C=C\C/C=C\C/C=C\CCCC(=O)NO | 2.2 | – |

More lines, now with the values ahead:

| IC50 [1] [µM] | inhibition [2] [%] | Compound |
| --- | --- | --- |
| 25 | – | CCCCC/C=C\C/C=C\C/C=C\C=C\C(N)CCCC(=O)O (centres undefined) |
| 2.8 | – | CCCCC/C=C\C/C=C\C/C=C\C=C\C(CCCC(=O)O)CCC(=O)NO (centres undefined) |
| 68 | – | CCCCC/C=C\C/C=C\C/C=C\C=C\C(CCCC(=O)O)OC(C)=O (centres undefined) |
| 21 | – | CCCCC/C=C\C/C=C\C/C=C\C=C\C(CCCC(=O)O)NO (centres undefined) |
| 25 | – | CCCCC/C=C\C/C=C\C/C=C\C=C\C(CCS)CCCC(=O)O (centres undefined) |
| 27 | – | CCCCC/C=C\C/C=C\C/C=C\C=C\C1CCCC(=O)O1 (centres undefined) |
| 18 | – | CCCCC/C=C\C/C=C\C/C=C\C=C\C(=O)CCCC(=O)O [5-OXO-ETE] |
| 1.4 | – | CCCCC/C=C\C/C=C\C/C=C\C=C\C(CCCC(=O)O)C(=O)NO (centres undefined) |
| – | 27 | CCCCC/C=C\C/C=C\C/C=C\C=C\C1CCCC(=O)C1 (centres undefined) |
| 7.6 | – | CCCCC/C=C\C/C=C\C/C=C\C=C\C(S)CCCC(=O)O (centres undefined) |
| 96 | – | CCCCC/C=C\C/C=C\C/C=C\C=C\C(CCCC(=O)O)CC(=O)O (centres undefined) |
| 11 | – | CCCCC/C=C\C/C=C\C/C=C\C=C\C(CS)CCCC(=O)O (centres undefined) |
